Measured values: ChEMBL document CHEMBL3124923, “Isolation, structure elucidation, and biological activity of altersolanol P using Staphylococcus aureus fitness test based genome-wide screening” (2014)
Values after ≈ are worked out from the molar mass of the structure shown. Active and inactive are the calls of the source. The rule behind the calls is not given here.

Tests used:
Type in all cases: functional
[1] = system: Pseudomonas aeruginosa; assay: Antimicrobial activity against Pseudomonas aeruginosa
[2] = system: Staphylococcus aureus; assay: Antimicrobial activity against Staphylococcus aureus
[3] = system: Candida albicans; assay: Antimicrobial activity against Candida albicans MY 1055 after 20 hrs by 2-fold serial broth dilution method; conditions: MY 1055, 20 h
Procedure, shortened: (§1)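 MIC for each strain determined following the NCCLS (now CLSI) method, using 2-fold serial dilution of the compound. For the S. aureus Smith strain, MIC was also run with 50% human serum in the medium.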

[4] = system: Staphylococcus aureus; assay: Antimicrobial activity against Staphylococcus aureus Smith MB 2865 after 20 hrs by 2-fold serial broth dilution method in presence of 50 % human serum; conditions: for MIC: Smith MB 2865, 20 h; procedure, shortened: as §1
[5] = system: Staphylococcus aureus; assay: Antimicrobial activity against Staphylococcus aureus Smith MB 2865 after 20 hrs by 2-fold serial broth dilution method; conditions: Smith MB 2865, 20 h; procedure, shortened: as §1
[6] = system: Escherichia coli; assay: Antimicrobial activity against Escherichia coli MB 5746 harboring envA/tolC gene after 20 hrs by 2-fold serial broth dilution method; conditions: MB 5746, 20 h
Procedure, shortened: (§2)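 MIC read following the NCCLS (now CLSI) method, using 2-fold serial dilutions of test compound against each strain.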

[7] = system: Enterococcus faecalis; assay: Antimicrobial activity against vancomycin-sensitive Enterococcus faecalis CL 8516 after 20 hrs by 2-fold serial broth dilution method; conditions: CL 8516, 20 h; procedure, shortened: as §2
[8] = system: Bacillus subtilis; assay: Antimicrobial activity against Bacillus subtilis MB 964 after 20 hrs by 2-fold serial broth dilution method; conditions: MB 964, 20 h; procedure, shortened: as §1
[9] = system: Haemophilus influenzae; assay: Antimicrobial activity against Haemophilus influenzae MB 4572 after 20 hrs by 2-fold serial broth dilution method; conditions: MB 4572, 20 h; procedure, shortened: as §1
[10] = system: Streptococcus pneumoniae; assay: Antimicrobial activity against Streptococcus pneumoniae CL 2883 grown in iso sensitet medium after 20 hrs by 2-fold serial broth dilution method; conditions: CL 2883, 20 h; procedure, shortened: as §1
[11] = system: Streptococcus pneumoniae; assay: Antimicrobial activity against Streptococcus pneumoniae CL 2883 grown in 2.5 % lysed horse blood medium after 20 hrs by 2-fold serial broth dilution method; conditions: CL 2883, 20 h; procedure, shortened: as §1
[12] = system: Escherichia coli; assay: Antimicrobial activity against wild-type Escherichia coli MB 2884 after 20 hrs by 2-fold serial broth dilution method; conditions: MB 2884, 20 h; procedure, shortened: as §1

SMILES | MIC [1] [µg/mL] | MIC [2] [µg/mL] | other results
COc1cc(O)c2c(c1)C(=O)C1=C(C[C@@H](O)[C@@](C)(O)[C@@H]1O)C2=O [ALTERSOLANOL C] | 12.5 (≈ 39 µM) | 12.5 (≈ 39 µM) | –
COc1cc(O)c2c(c1)C(=O)[C@@H]1[C@H](C[C@@H](O)[C@@](C)(O)[C@@H]1O)[C@H]2O [ALTERSOLANOL K] | 12.5 (≈ 38.5 µM) | 12.5 (≈ 38.5 µM) | MIC [3]: 8 µg/mL (≈ 24.7 µM); Activity [4]: Active
COc1cc(O)cc2c1C(=O)C1=C(C2=O)[C@@H](O)[C@](C)(O)[C@H](O)[C@H]1O | 12.5 (≈ 37.2 µM) | 12.5 (≈ 37.2 µM) | –
COc1cc(O)c2c(c1)C(=O)C1=C(C2=O)[C@H](O)[C@H](O)[C@@](C)(O)[C@@H]1O | 12.5 (≈ 37.2 µM) | 12.5 (≈ 37.2 µM) | –
COc1cc(O)c2c(c1)C(=O)C1=C(C2=O)[C@H](O)[C@@H](O)[C@@](C)(O)[C@@H]1O [ALTERSOLANOL A] | 12.5 (≈ 37.2 µM) | 12.5 (≈ 37.2 µM) | –
CC1(C)S[C@@H]2[C@H](NC(=O)Cc3ccccc3)C(=O)N2[C@H]1C(=O)O [PENICILLIN G] | – | – | MIC [3]: > 64 µg/mL; MIC [5]: < 0.06 µg/mL; MIC [6]: 8 µg/mL (≈ 23.9 µM); MIC [7]: 4 µg/mL (≈ 12 µM); MIC [4]: 0.12 µg/mL; MIC [8]: < 0.06 µg/mL; MIC [9]: 0.06 µg/mL (≈ 0.179 µM); MIC [10]: < 0.015 µg/mL; MIC [11]: < 0.015 µg/mL
C[C@@]1(O)CCC2=C(C(=O)c3cccc(O)c3C2=O)[C@@H]1O | – | 2 (≈ 7.29 µM) | MIC [3]: 8 µg/mL (≈ 29.2 µM); MIC [5]: 4 µg/mL (≈ 14.6 µM); MIC [6]: 32 µg/mL (≈ 117 µM); MIC [7]: 1 µg/mL (≈ 3.65 µM); MIC [12]: > 64 µg/mL; MIC [4]: > 64 µg/mL; MIC [8]: 2 µg/mL (≈ 7.29 µM); MIC [9]: 2 µg/mL (≈ 7.29 µM); MIC [10]: 4 µg/mL (≈ 14.6 µM); MIC [11]: 8 µg/mL (≈ 29.2 µM)
COc1cc(O)c2c(c1)C(=O)C1=C(C2=O)[C@H](C)[C@@H](O)[C@@](C)(O)[C@@H]1O | 12.5 (≈ 37.4 µM) | 12.5 (≈ 37.4 µM) | –
COc1cc(O)c2c(c1)C(=O)[C@H]1C[C@](C)(O)[C@H](O)C[C@@H]1[C@H]2O [ALTERSOLANOL J] | 12.5 (≈ 40.5 µM) | 12.5 (≈ 40.5 µM) | –
COc1cc(O)c2c(c1)C(=O)C1=C(C[C@@H](O)[C@@](C)(O)C1)C2=O [ALTERSOLANOL B] | 12.5 (≈ 41.1 µM) | 12.5 (≈ 41.1 µM) | –
COc1cc(O)cc2c1C(=O)C1=C(C2=O)[C@H](O)[C@](C)(O)[C@H](O)[C@H]1O | 12.5 (≈ 37.2 µM) | 12.5 (≈ 37.2 µM) | –
COc1cc(O)c2c(c1)C(=O)C1=C(C[C@H](O)[C@@](C)(O)[C@@H]1O)C2=O | 12.5 (≈ 39 µM) | 12.5 (≈ 39 µM) | –
